ChEMBL document CHEMBL1926573, “Synthesis, antiproliferative activity and genotoxicity of novel anthracene-containing aminophosphonates and a new anthracene-derived Schiff base” (Bioorg Med Chem, 2012)
In brackets after ≈: the same amount, converted by molar mass. Activity calls are given as the source filed them. The calls are words filed in the database; no cut-off is given here.

Tests used:
[1] = Drug uptake in cytoplasm of human HBL100 cells at non-toxic concentration after 24 hrs by fluorescent microscopic analysis; format: ADME, cell-based; settings: hbl-100, 24 h
Method in brief: (§1)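 HBL-100 cells were seeded at 1×10^5/ml on diagnostic slides, adhered overnight (37.5 °C, 5% CO2), and exposed 24 h to non-toxic concentrations. Intrinsic anthracene fluorescence was imaged by fluorescence microscopy to locate subcellular distribution.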

Bone marrow cell [2] = assay: Induction of clastogenic effect in ICR mouse bone marrow cells assessed as chromosomal aberration at 10 mg/kg, ip after 24 hrs; format: functional; settings: route intraperitoneal
Method in brief: (§2)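 ICR mice (male and female, 20 ± 1.5 g; 4 males + 4 females per treated group, 10 per control group) given compound ip at 10 or 100 mg/kg; mitomycin C 3.5 mg/kg positive control, 0.9% saline negative control. Colchicine 0.4 mg/kg ip 1 h before femoral marrow harvest at 24 or 48 h. Cells put in 0.075 M KCl (37 °C, 20 min), fixed in methanol–acetic acid 3:1, stained with Giemsa. ≥50 metaphases scored per animal. Mitotic index counted in 1500 cells per animal. Group mean ± SEM, Student's t-test.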

Bone marrow cell [3] = assay: Induction of mitosis in ICR mouse bone marrow cells assessed as mitotic index at 100 mg/kg, ip after 48 hrs; format: functional; settings: route intraperitoneal; method in brief: as §2
MCF7 = assay: Cytotoxicity against human MCF7 cells after 24 hrs by MTT assay; format: functional, cell-based; settings: MCF7, 24 h
Method in brief: (§3)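 Human tumor lines were grown in RPMI 1640 (MCF-7, HBL-100) or high-glucose DMEM (others) with 10% FCS at 37.5 °C and 5% CO2. Cells were seeded at 1×10^4/well, allowed to adhere 24 h, then exposed 24 h to 1–0.0681 mg/ml (1.47-fold dilutions) from DMSO stock diluted in PBS, with DMSO ≤1%. Doxorubicin was the reference. MTT-formazan was read at 580 nm. IC50 by non-linear regression; mean ± SD of three experiments.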

Bone marrow cell [4] = assay: Induction of clastogenic effect in ICR mouse bone marrow cells assessed as chromosomal breaks and fragmentation at 10 to 100 mg/kg, ip; format: functional; settings: dose mg/kg 10-100; route intraperitoneal; method in brief: as §2
Bone marrow cell [5] = assay: Induction of mitosis in ICR mouse bone marrow cells assessed as mitotic index at 10 mg/kg, ip after 24 hrs; format: functional; settings: route intraperitoneal; method in brief: as §2
Bone marrow cell [6] = assay: Induction of clastogenic effect in ICR mouse bone marrow cells assessed as chromosomal aberration at 100 mg/kg, ip after 48 hrs; format: functional; settings: route intraperitoneal; method in brief: as §2
Bone marrow cell [7] = assay: Induction of mitosis in ICR mouse bone marrow cells assessed as mitotic index at 10 mg/kg, ip after 48 hrs; format: functional; settings: route intraperitoneal; method in brief: as §2
HeLa = assay: Cytotoxicity against human HeLa cells after 24 hrs by MTT assay; format: functional, cell-based; method in brief: as §3
Bone marrow cell [8] = assay: Induction of mitosis in ICR mouse bone marrow cells assessed as mitotic index at 100 mg/kg, ip after 24 hrs; format: functional; settings: route intraperitoneal; method in brief: as §2
647-V = assay: Cytotoxicity against human 647V cells after 24 hrs by MTT assay; format: functional, cell-based; method in brief: as §3
HBL-100 [9] = assay: Cytotoxicity against human HBL100 cells after 24 hrs by MTT assay; format: functional, cell-based; settings: HBL-100, 24 h; method in brief: as §3
MDA-MB-231 = assay: Cytotoxicity against human MDA-MB-231 cells after 24 hrs by MTT assay; format: functional, cell-based; settings: MDA-MB-231, 24 h; method in brief: as §3
Bone marrow cell [10] = assay: Induction of clastogenic effect in ICR mouse bone marrow cells assessed as chromosomal aberration at 100 mg/kg, ip after 24 hrs; format: functional; settings: route intraperitoneal; method in brief: as §2
HepG2 = assay: Cytotoxicity against human HepG2 cells after 24 hrs by MTT assay; format: functional, cell-based; settings: HepG2, 24 h; method in brief: as §3
Bone marrow cell [11] = assay: Induction of clastogenic effect in ICR mouse bone marrow cells assessed as rearrangement in centromere to centromeric fusion at 10 to 100 mg/kg, ip; format: functional; settings: dose mg/kg 10-100; route intraperitoneal; method in brief: as §2
HT-29 = assay: Cytotoxicity against human HT-29 cells after 24 hrs by MTT assay; format: functional, cell-based; settings: HT-29, 24 h; method in brief: as §3
Bone marrow cell [12] = assay: Induction of clastogenic effect in ICR mouse bone marrow cells assessed as chromosomal aberration at 10 mg/kg, ip after 48 hrs; format: functional; settings: route intraperitoneal; method in brief: as §2
HBL-100 [13] = assay: Ratio of Doxorubicin IC50 to compound IC50 for human HBL100 cells after 24 hrs by MTT assay; format: functional
[14] = Drug uptake in nuclei of human HBL100 cells at non-toxic concentration after 24 hrs by fluorescent microscopic analysis; format: ADME, cell-based, Nucleus; settings: hbl-100, 24 h; method in brief: as §1
[15] = Drug uptake in nuclear membrane of human HBL100 cells at non-toxic concentration after 24 hrs by fluorescent microscopic analysis; format: ADME, cell membranes; settings: hbl-100, 24 h; method in brief: as §1
Bone marrow cell [16] = assay: Antiproliferative activity in ICR mouse bone marrow cells assessed as inhibition of cell division at 10 to 100 mg/kg, ip measured after 48 hrs; format: functional, organism-based; method in brief: as §2
Bone marrow cell [17] = assay: Induction of mitosis in ICR mouse bone marrow cells assessed as mitotic index at 3.5 mg/kg, ip after 24 hrs; format: functional; settings: route intraperitoneal; method in brief: as §2
Bone marrow cell [18] = assay: Induction of clastogenic effect in ICR mouse bone marrow cells assessed as chromosomal aberration at 3.5 mg/kg, ip after 24 hrs; format: functional; settings: route intraperitoneal; method in brief: as §2
Bone marrow cell [19] = assay: Induction of clastogenic effect in ICR mouse bone marrow cells assessed as rearrangement in centromere to centromeric fusion at 3.5 mg/kg, ip after 24 hrs; format: functional; settings: route intraperitoneal; method in brief: as §2
Bone marrow cell [20] = assay: Induction of clastogenic effect in ICR mouse bone marrow cells assessed as chromosomal aberration at 3.5 mg/kg, ip after 48 hrs; format: functional; settings: route intraperitoneal; method in brief: as §2
Bone marrow cell [21] = assay: Induction of clastogenic effect in ICR mouse bone marrow cells assessed as chromosomal breaks and fragmentation at 3.5 mg/kg, ip after 24 hrs; format: functional; settings: route intraperitoneal; method in brief: as §2
Bone marrow cell [22] = assay: Induction of mitosis in ICR mouse bone marrow cells assessed as mitotic index at 3.5 mg/kg, ip after 48 hrs; format: functional; settings: route intraperitoneal; method in brief: as §2

| SMILES | Activity (Bone marrow cell [2]) [%] | Activity (Bone marrow cell [3]) | IC50 (MCF7) [µg/mL] | Activity (Bone marrow cell [5]) | Activity (Bone marrow cell [6]) [%] | Activity (Bone marrow cell [7]) | IC50 (HeLa) [µg/mL] | Activity (Bone marrow cell [8]) | IC50 (647-V) [µg/mL] | IC50 (HBL-100 [9]) [µg/mL] | IC50 (MDA-MB-231) [µg/mL] | Activity (Bone marrow cell [10]) [%] | IC50 (HepG2) [µg/mL] | IC50 (HT-29) [µg/mL] | Activity (Bone marrow cell [12]) [%] | also measured |
| --- | --- | --- | --- | --- | --- | --- | --- | --- | --- | --- | --- | --- | --- | --- | --- | --- |
| Cc1ccc(/N=C/c2c3ccccc3cc3ccccc23)cc1 | 5.25 | 11.7 ‰ | 450 (≈ 1520 µM) | 12.6 ‰ | 6.5 | 8.45 ‰ | 170 (≈ 576 µM) | 10.7 ‰ | 130 (≈ 440 µM) | 310 (≈ 1050 µM) | 120 (≈ 406 µM) | 6.57 | 180 (≈ 609 µM) | 80 (≈ 271 µM) | 5 | Drug uptake [1]: Active; Activity (Bone marrow cell [4]): 35.6%; Activity (Bone marrow cell [11]): 62.17% |
| CCOP(=O)(OCC)C(NCc1ccco1)c1c2ccccc2cc2ccccc12 (configuration not stated) | 6.25 | – | 100 (≈ 236 µM) | 15.1 ‰ | – | 10.1 ‰ | 120 (≈ 283 µM) | – | 70 (≈ 165 µM) | 70 (≈ 165 µM) | 70 (≈ 165 µM) | – | 110 (≈ 260 µM) | 110 (≈ 260 µM) | 4.75 | Ratio IC50 (HBL-100 [13]): 2 |
| CCOP(=O)(OCC)C(Nc1ccc(C)cc1)c1c2ccccc2cc2ccccc12 (configuration not stated) | 4.75 | 11.8 ‰ | > 2000 | 13.4 ‰ | 8 | 11.9 ‰ | 1940 (≈ 4480 µM) | 16.1 ‰ | > 2000 | 730 (≈ 1680 µM) | > 2000 | 8.5 | > 2000 | > 2000 | 6 | Drug uptake [14]: Active; Drug uptake [15]: Active |
| COP(=O)(OC)C(Nc1ccc(C)cc1)c1c2ccccc2cc2ccccc12 (configuration not stated) | 4 | 14.1 ‰ | 450 (≈ 1110 µM) | 12.6 ‰ | 6 | 15.6 ‰ | > 2000 | 12 ‰ | 600 (≈ 1480 µM) | 20 (≈ 49.3 µM) | 880 (≈ 2170 µM) | 5.5 | 830 (≈ 2050 µM) | > 2000 | 4.75 | Activity (Bone marrow cell [16]): inactive |
| COc1cccc2c1C(=O)c1c(O)c3c(c(O)c1C2=O)C[C@@](O)(C(=O)CO)C[C@@H]3O[C@H]1C[C@H](N)[C@H](O)[C@H](C)O1.Cl [DOXORUBICIN HYDROCHLORIDE] | – | – | < 68 | – | – | – | < 68 | – | < 68 | 140 | < 68 | – | < 68 | 580 | – | – |
| C(=N\Cc1ccco1)/c1c2ccccc2cc2ccccc12 | 4.75 | 15.2 ‰ | 260 (≈ 911 µM) | 11.3 ‰ | 5.5 | 10.2 ‰ | 360 (≈ 1260 µM) | 12.4 ‰ | 80 (≈ 280 µM) | 460 (≈ 1610 µM) | 450 (≈ 1580 µM) | 5.5 | 120 (≈ 421 µM) | 200 (≈ 701 µM) | 4.43 | Activity (Bone marrow cell [16]): inactive |
| CO[C@@]12[C@H](COC(N)=O)C3=C(C(=O)C(C)=C(N)C3=O)N1C[C@@H]1N[C@@H]12 [MITOMYCIN] | – | – | – | – | – | – | – | – | – | – | – | – | – | – | – | Activity (Bone marrow cell [17]): 5.49 ‰; Activity (Bone marrow cell [18]): 30.5%; Activity (Bone marrow cell [19]): 24.9%; Activity (Bone marrow cell [20]): 15.8%; Activity (Bone marrow cell [21]): 75.1%; Activity (Bone marrow cell [22]): 7.29 ‰ |
